# Key:
# Conditions in all cases: stereoisomer not certain
# Or5p57 (Mus musculus) = Or5p57 (Mus musculus) (UniProt Q8VEZ0)
# In short: (§1)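 Values were gathered from published papers (main text and supplementary material), with extra details requested from the original authors when needed, and checked for typos and inconsistencies. Each receptor–molecule pair is called responsive (active) if the original authors judged the measured signal statistically different from baseline, and non-responsive (inactive) otherwise. Assay methods varied by source, often transient mammalian cell-line luciferase assays. Recorded details include cell line, G-protein, co-transfected protein and tags.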
# Or1m1 (Mus musculus) = molecular target: T1, Or1m1 (Mus musculus) (UniProt Q8VFM9)
# T1 sequence (whole entry): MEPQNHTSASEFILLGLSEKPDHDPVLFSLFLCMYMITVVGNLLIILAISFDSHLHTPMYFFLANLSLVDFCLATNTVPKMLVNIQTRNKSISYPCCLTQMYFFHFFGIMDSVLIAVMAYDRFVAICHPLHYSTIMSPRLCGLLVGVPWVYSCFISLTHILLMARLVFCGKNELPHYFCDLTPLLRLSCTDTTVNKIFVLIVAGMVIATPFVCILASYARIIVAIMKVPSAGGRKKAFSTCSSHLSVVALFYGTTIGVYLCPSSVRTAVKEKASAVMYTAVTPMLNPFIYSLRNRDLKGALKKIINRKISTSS
# In short: as §1
# Or5ar1 (Mus musculus) = molecular target: T2, Or5ar1 (Mus musculus) (UniProt Q8VGS3)
# T2 sequence (whole entry): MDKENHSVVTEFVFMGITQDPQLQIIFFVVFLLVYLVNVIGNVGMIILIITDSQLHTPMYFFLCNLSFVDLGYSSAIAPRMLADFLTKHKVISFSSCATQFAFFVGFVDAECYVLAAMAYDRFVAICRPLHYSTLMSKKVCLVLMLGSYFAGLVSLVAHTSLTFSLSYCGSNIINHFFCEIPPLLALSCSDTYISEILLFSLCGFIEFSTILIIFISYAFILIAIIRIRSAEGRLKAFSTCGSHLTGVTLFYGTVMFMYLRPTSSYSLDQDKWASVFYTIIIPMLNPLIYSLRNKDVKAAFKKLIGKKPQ
# In short: as §1
# UniProt A2ATE5 = molecular target: T3, UniProt A2ATE5
# T3 sequence (whole entry): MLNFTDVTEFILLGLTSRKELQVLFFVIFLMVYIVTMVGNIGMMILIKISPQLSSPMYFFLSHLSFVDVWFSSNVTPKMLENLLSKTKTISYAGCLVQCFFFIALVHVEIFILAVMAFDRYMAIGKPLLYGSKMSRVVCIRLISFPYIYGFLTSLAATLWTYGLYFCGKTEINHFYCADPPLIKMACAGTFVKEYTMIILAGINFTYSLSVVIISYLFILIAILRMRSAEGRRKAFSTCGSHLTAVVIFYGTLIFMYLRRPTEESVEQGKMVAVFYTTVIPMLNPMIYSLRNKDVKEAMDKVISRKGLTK
# In short: as §1
# UniProt A2AVB0 = molecular target: T4, UniProt A2AVB0
# T4 sequence (whole entry): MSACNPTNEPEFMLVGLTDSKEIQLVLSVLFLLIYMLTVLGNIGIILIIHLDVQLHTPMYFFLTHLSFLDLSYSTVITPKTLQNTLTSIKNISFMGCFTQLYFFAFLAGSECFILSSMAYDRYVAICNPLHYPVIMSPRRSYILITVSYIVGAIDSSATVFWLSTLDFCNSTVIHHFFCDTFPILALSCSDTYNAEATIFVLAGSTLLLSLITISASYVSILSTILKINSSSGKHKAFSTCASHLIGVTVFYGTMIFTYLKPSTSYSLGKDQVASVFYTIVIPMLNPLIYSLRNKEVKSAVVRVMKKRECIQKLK
# In short: as §1
# Or2c1 (Mus musculus) = molecular target: T5, Or2c1 (Mus musculus) (UniProt P23275)
# T5 sequence (whole entry): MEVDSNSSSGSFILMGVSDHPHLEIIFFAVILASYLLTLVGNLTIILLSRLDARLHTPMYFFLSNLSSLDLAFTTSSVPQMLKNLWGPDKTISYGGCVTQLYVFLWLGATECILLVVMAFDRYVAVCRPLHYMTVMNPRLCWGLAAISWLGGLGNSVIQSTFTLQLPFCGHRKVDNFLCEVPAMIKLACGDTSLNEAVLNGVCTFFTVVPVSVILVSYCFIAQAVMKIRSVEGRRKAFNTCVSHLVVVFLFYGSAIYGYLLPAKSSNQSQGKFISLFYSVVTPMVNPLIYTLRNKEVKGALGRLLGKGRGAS
# In short: as §1
# Or5p80 (Mus musculus) = molecular target: T6, Or5p80 (Mus musculus) (UniProt Q8VG42)
# T6 sequence (whole entry): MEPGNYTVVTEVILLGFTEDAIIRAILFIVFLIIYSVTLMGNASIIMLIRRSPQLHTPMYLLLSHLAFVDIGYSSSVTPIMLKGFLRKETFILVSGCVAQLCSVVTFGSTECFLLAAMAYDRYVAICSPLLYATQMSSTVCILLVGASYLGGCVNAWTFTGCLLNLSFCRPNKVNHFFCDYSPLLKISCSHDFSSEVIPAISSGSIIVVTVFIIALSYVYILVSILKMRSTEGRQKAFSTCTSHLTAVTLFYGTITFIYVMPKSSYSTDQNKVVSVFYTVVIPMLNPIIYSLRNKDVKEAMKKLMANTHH
# In short: as §1
# Or7a40 (Mus musculus) = molecular target: T7, Or7a40 (Mus musculus) (UniProt Q9JHB2)
# T7 sequence (whole entry): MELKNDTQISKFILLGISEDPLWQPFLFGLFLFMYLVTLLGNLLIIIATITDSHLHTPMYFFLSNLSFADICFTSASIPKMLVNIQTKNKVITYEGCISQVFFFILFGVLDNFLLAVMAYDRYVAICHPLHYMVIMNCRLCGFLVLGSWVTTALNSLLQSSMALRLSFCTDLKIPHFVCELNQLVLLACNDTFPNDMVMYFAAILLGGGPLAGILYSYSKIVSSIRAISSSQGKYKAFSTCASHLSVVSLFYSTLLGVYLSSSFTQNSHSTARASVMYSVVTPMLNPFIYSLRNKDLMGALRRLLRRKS
# In short: as §1
# UniProt A2AVB5 = molecular target: T8, UniProt A2AVB5
# T8 sequence (whole entry): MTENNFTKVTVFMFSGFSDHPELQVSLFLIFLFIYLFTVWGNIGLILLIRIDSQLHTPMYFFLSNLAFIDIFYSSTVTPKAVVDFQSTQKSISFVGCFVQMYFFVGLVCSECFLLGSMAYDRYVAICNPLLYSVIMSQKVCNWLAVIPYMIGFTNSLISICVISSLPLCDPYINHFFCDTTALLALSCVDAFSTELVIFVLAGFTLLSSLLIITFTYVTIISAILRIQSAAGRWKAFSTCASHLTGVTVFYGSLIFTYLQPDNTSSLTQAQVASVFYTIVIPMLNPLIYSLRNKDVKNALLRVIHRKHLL
# In short: as §1
# OR9G9 = system: OR9G9
# Sequence of OR9G9 (as listed by the source): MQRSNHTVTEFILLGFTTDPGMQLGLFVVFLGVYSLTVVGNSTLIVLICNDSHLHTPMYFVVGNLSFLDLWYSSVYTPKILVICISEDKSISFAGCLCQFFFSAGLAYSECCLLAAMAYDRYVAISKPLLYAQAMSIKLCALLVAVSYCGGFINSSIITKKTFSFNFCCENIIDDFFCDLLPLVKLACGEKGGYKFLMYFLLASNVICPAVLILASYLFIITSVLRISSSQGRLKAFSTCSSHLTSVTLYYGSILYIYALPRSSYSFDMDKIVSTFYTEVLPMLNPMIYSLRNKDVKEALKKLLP
# In short: as §1
# OR9I1 (Homo sapiens) = OR9I1 (Homo sapiens) (UniProt Q8NGQ6)
# Sequence of OR9I1 (Homo sapiens) (Q8NGQ6 whole entry): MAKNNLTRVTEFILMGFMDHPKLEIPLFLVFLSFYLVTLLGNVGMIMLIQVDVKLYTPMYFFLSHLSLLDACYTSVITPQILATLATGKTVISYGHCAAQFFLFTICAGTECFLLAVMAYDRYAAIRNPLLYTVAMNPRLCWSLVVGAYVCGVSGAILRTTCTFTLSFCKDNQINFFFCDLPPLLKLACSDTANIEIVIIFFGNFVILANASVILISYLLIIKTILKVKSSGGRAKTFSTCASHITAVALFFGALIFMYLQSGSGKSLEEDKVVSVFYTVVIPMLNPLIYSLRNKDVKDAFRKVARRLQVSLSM
# In short: as §1
# OR9K2 (Homo sapiens) = OR9K2 (Homo sapiens) (UniProt Q8NGE7)
# Sequence of OR9K2 (Homo sapiens) (Q8NGE7 whole entry): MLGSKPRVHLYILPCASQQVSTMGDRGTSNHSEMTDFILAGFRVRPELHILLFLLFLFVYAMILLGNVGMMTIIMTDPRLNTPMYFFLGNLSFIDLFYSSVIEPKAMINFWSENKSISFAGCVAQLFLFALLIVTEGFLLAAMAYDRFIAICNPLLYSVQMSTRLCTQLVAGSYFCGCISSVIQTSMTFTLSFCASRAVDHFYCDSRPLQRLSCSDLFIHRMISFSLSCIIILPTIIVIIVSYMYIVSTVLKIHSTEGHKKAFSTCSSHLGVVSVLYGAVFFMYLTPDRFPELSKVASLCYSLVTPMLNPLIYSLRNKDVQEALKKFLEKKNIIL
# In short: as §1
# OR9K2 R207H = system: OR9K2 R207H
# Sequence of OR9K2 R207H (as listed by the source, stated change not applied): as the sequence (Q8NGE7 whole entry) above, with R207H counted along it
# In short: as §1
# OR9Q1 (Homo sapiens) = OR9Q1 (Homo sapiens) (UniProt Q8NGQ5)
# Sequence of OR9Q1 (Homo sapiens) (Q8NGQ5 whole entry): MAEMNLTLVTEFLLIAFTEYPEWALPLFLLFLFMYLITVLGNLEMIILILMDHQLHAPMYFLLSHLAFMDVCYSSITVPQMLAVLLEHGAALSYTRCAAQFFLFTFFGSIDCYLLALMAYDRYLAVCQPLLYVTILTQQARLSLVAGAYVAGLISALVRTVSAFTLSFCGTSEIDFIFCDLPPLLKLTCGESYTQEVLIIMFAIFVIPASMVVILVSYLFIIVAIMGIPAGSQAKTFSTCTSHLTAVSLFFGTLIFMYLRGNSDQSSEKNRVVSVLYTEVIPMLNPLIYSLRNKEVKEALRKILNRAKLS
# In short: as §1
# OR9Q1 A83T = system: OR9Q1 A83T
# Sequence of OR9Q1 A83T (as listed by the source, stated change not applied): as the sequence (Q8NGQ5 whole entry) above, with A83T counted along it
# In short: as §1
# OR9Q2 (Homo sapiens) = OR9Q2 (Homo sapiens) (UniProt Q8NGE9)
# Sequence of OR9Q2 (Homo sapiens) (Q8NGE9 whole entry): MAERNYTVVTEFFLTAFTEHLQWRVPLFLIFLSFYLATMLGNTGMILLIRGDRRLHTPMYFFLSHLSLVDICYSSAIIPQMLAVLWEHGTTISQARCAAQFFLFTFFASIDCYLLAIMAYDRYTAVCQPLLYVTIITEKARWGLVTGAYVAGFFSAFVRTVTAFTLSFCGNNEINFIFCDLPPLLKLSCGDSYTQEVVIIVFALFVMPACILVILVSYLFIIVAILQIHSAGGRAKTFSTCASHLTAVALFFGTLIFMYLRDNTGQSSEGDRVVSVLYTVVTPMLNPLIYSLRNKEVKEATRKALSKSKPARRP
# In short: as §1
# OR9Q2 C179R = system: OR9Q2 C179R
# Sequence of OR9Q2 C179R (as listed by the source, stated change not applied): as the sequence (Q8NGE9 whole entry) above, with C179R counted along it
# In short: as §1
# OR9G9 (Homo sapiens) = OR9G9 (Homo sapiens) (UniProt P0C7N8)
# Sequence of OR9G9 (Homo sapiens) (P0C7N8 whole entry): as the sequence (as listed by the source) above, with G193C counted along it
# In short: as §1
# Or5an6 (Mus musculus) = Or5an6 (Mus musculus) (UniProt Q8VFV4)
# Sequence of Or5an6 (Mus musculus) (Q8VFV4 whole entry): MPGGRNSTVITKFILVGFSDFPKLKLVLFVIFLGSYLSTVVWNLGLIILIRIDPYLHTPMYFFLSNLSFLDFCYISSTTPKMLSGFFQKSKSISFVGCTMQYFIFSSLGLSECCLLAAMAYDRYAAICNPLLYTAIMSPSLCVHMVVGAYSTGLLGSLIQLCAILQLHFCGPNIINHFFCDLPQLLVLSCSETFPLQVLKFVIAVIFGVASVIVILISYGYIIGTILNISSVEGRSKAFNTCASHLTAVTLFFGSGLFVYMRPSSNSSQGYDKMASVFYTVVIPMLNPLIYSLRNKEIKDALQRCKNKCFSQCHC
# In short: as §1
# [1] = molecular target: Olr226 (Rattus norvegicus) (UniProt P23270)
# Sequence of Olr226 (Rattus norvegicus) (P23270 whole entry): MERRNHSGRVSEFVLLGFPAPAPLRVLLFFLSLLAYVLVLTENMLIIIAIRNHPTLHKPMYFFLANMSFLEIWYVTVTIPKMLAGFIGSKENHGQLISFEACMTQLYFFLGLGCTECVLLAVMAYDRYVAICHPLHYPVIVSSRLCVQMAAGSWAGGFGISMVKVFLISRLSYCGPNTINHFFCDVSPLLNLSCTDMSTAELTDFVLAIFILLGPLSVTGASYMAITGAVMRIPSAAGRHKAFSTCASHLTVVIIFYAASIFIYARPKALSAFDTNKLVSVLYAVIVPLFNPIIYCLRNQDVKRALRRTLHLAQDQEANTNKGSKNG
# In short: as §1
# Sequence of Or5p57 (Mus musculus) (Q8VEZ0 whole entry): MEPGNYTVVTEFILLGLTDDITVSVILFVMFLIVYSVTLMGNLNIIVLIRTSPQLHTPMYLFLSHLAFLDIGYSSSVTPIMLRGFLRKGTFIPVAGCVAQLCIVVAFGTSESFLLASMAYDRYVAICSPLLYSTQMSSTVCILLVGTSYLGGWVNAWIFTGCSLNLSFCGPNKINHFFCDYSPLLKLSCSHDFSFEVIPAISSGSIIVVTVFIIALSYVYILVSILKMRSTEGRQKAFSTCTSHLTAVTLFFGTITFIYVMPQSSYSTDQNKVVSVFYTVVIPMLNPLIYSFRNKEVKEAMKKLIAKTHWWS
smiles,measurement,setting,value
O=C(O)CCCCCCCBr,odorant receptor agonist call,Or5p57 (Mus musculus),inactive
C=C(C)C1CC=C(C=O)CC1 (centres undefined),odorant receptor agonist call,Or1m1 (Mus musculus),inactive
same,odorant receptor agonist call,Or5ar1 (Mus musculus),inactive
same,odorant receptor agonist call,UniProt A2ATE5,inactive
same,odorant receptor agonist call,UniProt A2AVB0,inactive
O=c1cc(O)c2ccccc2o1,odorant receptor agonist call,Or1m1 (Mus musculus),inactive
same,odorant receptor agonist call,Or2c1 (Mus musculus),inactive
same,odorant receptor agonist call,Or5ar1 (Mus musculus),inactive
same,odorant receptor agonist call,Or5p80 (Mus musculus),inactive
same,odorant receptor agonist call,Or7a40 (Mus musculus),inactive
same,odorant receptor agonist call,UniProt A2ATE5,inactive
same,odorant receptor agonist call,UniProt A2AVB0,inactive
same,odorant receptor agonist call,UniProt A2AVB5,inactive
C=CCc1ccccc1,odorant receptor agonist call,Or2c1 (Mus musculus),active
same,odorant receptor agonist call,Or5ar1 (Mus musculus),inactive
same,odorant receptor agonist call,Or5p80 (Mus musculus),inactive
same,odorant receptor agonist call,Or7a40 (Mus musculus),inactive
same,odorant receptor agonist call,UniProt A2AVB5,inactive
CSSC,odorant receptor agonist call,Or1m1 (Mus musculus),inactive
same,odorant receptor agonist call,Or5ar1 (Mus musculus),inactive
same,odorant receptor agonist call,UniProt A2ATE5,inactive
same,odorant receptor agonist call,UniProt A2AVB0,inactive
COc1ccc(C=O)cc1,odorant receptor agonist call,Or1m1 (Mus musculus),inactive
same,odorant receptor agonist call,Or5ar1 (Mus musculus),inactive
same,odorant receptor agonist call,UniProt A2ATE5,inactive
same,odorant receptor agonist call,UniProt A2AVB0,inactive
CCC1CCC(=O)O1 (centres undefined),odorant receptor agonist call,Or2c1 (Mus musculus),inactive
same,odorant receptor agonist call,Or5ar1 (Mus musculus),inactive
same,odorant receptor agonist call,Or5p80 (Mus musculus),inactive
same,odorant receptor agonist call,Or7a40 (Mus musculus),inactive
same,odorant receptor agonist call,UniProt A2AVB5,inactive
CCCCCCC(Br)C(=O)O (centres undefined),odorant receptor agonist call,Or1m1 (Mus musculus),inactive
same,odorant receptor agonist call,Or5ar1 (Mus musculus),inactive
same,odorant receptor agonist call,UniProt A2ATE5,inactive
same,odorant receptor agonist call,UniProt A2AVB0,inactive
CCCCC(Br)C(=O)O (centres undefined),odorant receptor agonist call,Or1m1 (Mus musculus),inactive
same,odorant receptor agonist call,Or5ar1 (Mus musculus),inactive
same,odorant receptor agonist call,UniProt A2ATE5,inactive
same,odorant receptor agonist call,UniProt A2AVB0,inactive
C=CCOC(=O)Cc1ccccc1,odorant receptor agonist call,OR9G9,inactive
same,odorant receptor agonist call,OR9I1 (Homo sapiens),inactive
same,odorant receptor agonist call,OR9K2 (Homo sapiens),inactive
same,odorant receptor agonist call,OR9K2 R207H,inactive
same,odorant receptor agonist call,OR9Q1 (Homo sapiens),inactive
same,odorant receptor agonist call,OR9Q1 A83T,inactive
same,odorant receptor agonist call,OR9Q2 (Homo sapiens),inactive
same,odorant receptor agonist call,OR9Q2 C179R,inactive
same,odorant receptor agonist call,Or1m1 (Mus musculus),inactive
same,odorant receptor agonist call,Or2c1 (Mus musculus),active
same,odorant receptor agonist call,Or5ar1 (Mus musculus),inactive
same,odorant receptor agonist call,Or5p80 (Mus musculus),inactive
same,odorant receptor agonist call,Or7a40 (Mus musculus),inactive
same,odorant receptor agonist call,UniProt A2ATE5,inactive
same,odorant receptor agonist call,UniProt A2AVB0,inactive
same,odorant receptor agonist call,UniProt A2AVB5,inactive
Cc1c([N+](=O)[O-])c(C)c([N+](=O)[O-])c(C(C)(C)C)c1[N+](=O)[O-],odorant receptor agonist call,OR9G9 (Homo sapiens),inactive
same,odorant receptor agonist call,OR9I1 (Homo sapiens),inactive
same,odorant receptor agonist call,OR9K2 (Homo sapiens),inactive
same,odorant receptor agonist call,OR9Q1 (Homo sapiens),inactive
same,odorant receptor agonist call,OR9Q2 (Homo sapiens),inactive
same,odorant receptor agonist call,Or5an6 (Mus musculus),active
CC(C=O)Cc1ccc2c(c1)OCO2 (centres undefined),odorant receptor agonist call,[1],inactive
same,odorant receptor agonist call,Or1m1 (Mus musculus),inactive
same,odorant receptor agonist call,Or5ar1 (Mus musculus),inactive
same,odorant receptor agonist call,UniProt A2ATE5,inactive
same,odorant receptor agonist call,UniProt A2AVB0,inactive
O=Cc1ccc2c(c1)OCO2,odorant receptor agonist call,Or1m1 (Mus musculus),inactive
same,odorant receptor agonist call,Or5ar1 (Mus musculus),inactive
same,odorant receptor agonist call,UniProt A2ATE5,inactive
same,odorant receptor agonist call,UniProt A2AVB0,inactive
O=CC=Cc1ccccc1,odorant receptor agonist call,OR9G9,active
same,odorant receptor agonist call,Or1m1 (Mus musculus),inactive
same,odorant receptor agonist call,Or5ar1 (Mus musculus),inactive
same,odorant receptor agonist call,UniProt A2ATE5,inactive
same,odorant receptor agonist call,UniProt A2AVB0,inactive
OCc1ccc2c(c1)OCO2,odorant receptor agonist call,Or1m1 (Mus musculus),inactive
same,odorant receptor agonist call,Or5ar1 (Mus musculus),inactive
same,odorant receptor agonist call,UniProt A2ATE5,inactive
same,odorant receptor agonist call,UniProt A2AVB0,inactive

# From the M2OR odorant receptor database
